Assay results pooled from the literature.
BTK: Tyrosine-protein kinase BTK (BTK, Homo sapiens, UniProt Q06187)

With CN(C)C1CCN(CC#Cc2nn(C3CCCC3)c3nc(NCc4ccccc4)ncc23)C1 (stereo not shown) the inhibition was 22% (BTK; enzyme activity; inhibitor; FRET; 10 µM).
COc1ccc(F)cc1C(=O)NCc1ccc(-c2nn([C@@H](C)C(F)(F)F)c(N)c2C(N)=O)cc1 gave an inhibition of 97% (BTK; enzyme activity; inhibitor; radiometric; 0.1 µM).
CCCS(=O)(=O)Nc1ccc(F)c(C(=O)c2c[nH]c3ncc(-c4ccc(Cl)cc4)cc23)c1F gave an inhibition of less than 10% (BTK; enzyme activity; inhibitor; 1 µM).
For COc1cc2ncnc(Nc3ccc(Oc4ccccc4)c(C)c3C)c2cc1OC, the inhibition was 33% (BTK; enzyme activity; inhibitor; 1 µM).
For CNC(=O)c1cc(Oc2ccc(NC(=O)Nc3ccc(Cl)c(C(F)(F)F)c3)cc2)ccn1, the inhibition was 43% (BTK; enzyme activity; inhibitor; 10 µM).
With O=C(CSc1nc2nccnc2c(=O)n1CCc1ccccc1)Nc1nccs1 the inhibition was 4% (BTK; enzyme activity; inhibitor; 10 µM).
CNCc1ccc(-c2cc(-c3nc(-c4ccc(S(=O)(=O)C(C)C)cc4)cnc3N)on2)cc1 gave an inhibition of 6% (BTK; enzyme activity; inhibitor; 2 µM).
CC/C(=N\NC(=O)NCc1cccc(O)c1)c1ccc(O)c(C)c1O gave an inhibition of -1.8% (Tyrosine-protein kinase BTK (BTK, Homo sapiens, UniProt Q06187, C481S); enzyme activity; inhibitor; 0.1 µM).
For Cc1ccc(Nc2nccc(N(C)c3ccc4c(C)n(C)nc4c3)n2)cc1S(N)(=O)=O, the inhibition was 12% (BTK; enzyme activity; inhibitor; 0.3 µM).
CNc1cccc2cc(C(=O)Nc3ccc(C(=O)O)cc3)c(=O)[nH]c12 gave an inhibition of 2.1% (BTK; enzyme activity; inhibitor; 10 µM).
With CN(c1ncccc1CNc1nc(Nc2ccc3c(c2)CC(=O)N3)ncc1C(F)(F)F)S(C)(=O)=O the inhibition was 65% (BTK; enzyme activity; inhibitor; 1 µM).
For CCN(CC)CCNC(=O)c1c(C)[nH]c(/C=C2\C(=O)Nc3ccc(F)cc32)c1C, the inhibition was 16% (BTK; enzyme activity; inhibitor; 0.3 µM).
CCN(CC)CCNC(=O)c1c(C)[nH]c(/C=C2\C(=O)Nc3ccc(F)cc32)c1C has an inhibition of 91.3% (BTK; binding; competition with immobilised ligand; 0.1 µM).
